# Test results: ChEMBL document CHEMBL1152217, “Affinity labeling of the proteasome by a belactosin A derived inhibitor” (Bioorg Med Chem Lett, 2008)
# pIC50: −log10 of the molar value. Active and inactive are the calls of the source. The rule behind the calls is not given here. Residues, ends and D or L forms follow the SMILES beside them. *: point of attachment. Cbz = O=C(OCc1ccccc1)*
# How the values were obtained:
# [1] = Inhibition of trypsin-like activity of 20S proteasome in human erythrocytes
# Summary of the method: (§1)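 Purified human erythrocyte 20S core particle (100–200 ng) mixed with inhibitors at varied concentrations in 25 mM HEPES pH 7.6, 0.5 mM EDTA, 0.03% SDS; SDS left out for the trypsin-like assay. Started by adding fluorogenic AMC substrate: Suc-LLVY-AMC (chymotrypsin-like), Boc-LRR-AMC (trypsin-like), Z-LLE-AMC (PGPH). Fluorescence read up to 1 h (ex 380, em 460 nm). Activity from slope; IC50 derived.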
# HeLa = assay: Growth inhibition of human HeLa cells after 48 hrs by MTT assay; assay type: functional, cell-based
# Summary of the method: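 HeLa cells grown in RPMI 1640 with 10% heat-inactivated fetal calf serum plus penicillin/streptomycin under 5% CO2. Inhibitors added at various concentrations for 48 h. Viability by MTT, absorbance at 570 nm. IC50 taken from growth inhibition.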
# [2] = Inhibition of PGPH catalytic activity of 20S proteasome in human erythrocytes; summary of the method: as §1
# [3] = Inhibition of chymotrypsin-like activity of 20S proteasome in human erythrocytes; summary of the method: as §1
# [4] = target: Proteasome Macropain subunit (Homo sapiens) (UniProt P49721); assay: Inhibition of clasto-lactacystin binding to beta2 subunit of 20S proteasome in human HeLa cells at 1 uM by Western blotting analysis; assay type: cell-based
# Chain of Proteasome Macropain subunit (Homo sapiens) (P49721 whole entry): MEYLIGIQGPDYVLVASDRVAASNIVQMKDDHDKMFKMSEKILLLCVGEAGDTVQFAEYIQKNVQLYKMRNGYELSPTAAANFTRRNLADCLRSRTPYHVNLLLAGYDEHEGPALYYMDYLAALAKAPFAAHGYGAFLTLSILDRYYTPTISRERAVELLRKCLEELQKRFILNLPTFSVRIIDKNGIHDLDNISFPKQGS
# [5] = target: T1, Proteasome Macropain subunit MB1 (Homo sapiens) (UniProt P28074); assay: Inhibition of clasto-lactacystin binding to beta5 subunit of 20S proteasome in human HeLa cells at 1 uM by Western blotting analysis; assay type: cell-based
# T1 sequence (whole entry): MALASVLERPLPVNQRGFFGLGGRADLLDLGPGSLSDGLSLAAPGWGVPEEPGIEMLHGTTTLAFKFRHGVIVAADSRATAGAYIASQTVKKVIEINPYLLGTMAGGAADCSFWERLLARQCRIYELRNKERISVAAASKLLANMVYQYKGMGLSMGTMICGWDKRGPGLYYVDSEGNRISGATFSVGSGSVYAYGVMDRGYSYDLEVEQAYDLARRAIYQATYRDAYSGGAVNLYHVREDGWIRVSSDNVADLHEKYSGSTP
# [6] = target: T1, Proteasome Macropain subunit MB1 (Homo sapiens); assay: Inhibition of MG132 binding to beta5 subunit of 20S proteasome in human HeLa cells at 1 uM by Western blotting analysis; assay type: cell-based
# Summary of the method: (§2)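 Competition in intact HeLa cells. Cells were preincubated 1 h at 37 °C in serum-free medium with various concentrations of MG132, then given 1.0 µM dansyl-KF33955 for another hour. Cells were pelleted, lysed by sonication in urea/thiourea denaturing buffer, and resolved by SDS-PAGE. Remaining β subunit labeling was detected by anti-dansyl immunoblot.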
# [7] = target: T2, Proteasome component C5 (Homo sapiens) (UniProt P20618); assay: Inhibition of MG132 binding to beta-1 subunit of 20S proteasome in human HeLa cells at 1 uM by Western blotting analysis; assay type: cell-based; summary of the method: as §2
# T2 sequence (whole entry): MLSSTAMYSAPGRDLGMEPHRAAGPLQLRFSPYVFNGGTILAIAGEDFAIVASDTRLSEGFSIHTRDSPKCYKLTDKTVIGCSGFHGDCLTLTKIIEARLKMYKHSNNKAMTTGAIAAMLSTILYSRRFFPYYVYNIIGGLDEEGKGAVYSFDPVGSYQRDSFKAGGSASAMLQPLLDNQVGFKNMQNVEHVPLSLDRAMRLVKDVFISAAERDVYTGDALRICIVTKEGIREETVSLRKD
# [8] = target: T2, Proteasome component C5 (Homo sapiens); assay: Binding affinity to 20S proteasome beta-1 subunit in human erythrocyte at 1 uM after 1 hr by Western blotting analysis
# Summary of the method: (§3)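 Purified human erythrocyte 20S core particle solution incubated with 1.0 µM dansyl-KF33955 for various times, then diluted directly in 2× denaturing buffer (urea/thiourea/CHAPS/Triton, pH 8.8). Proteins resolved by SDS-PAGE and transferred to PVDF. Labeled β subunits detected by immunoblot with anti-dansyl monoclonal antibody and ECL.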
# [9] = target: T1, Proteasome Macropain subunit MB1 (Homo sapiens); assay: Binding affinity to 20S proteasome beta5 subunit in human erythrocyte at 1 uM after 1 hr by Western blotting analysis; summary of the method: as §3
# [10] = target: T2, Proteasome component C5 (Homo sapiens); assay: Binding affinity to 20S proteasome beta-1 subunit in human erythrocyte at 1 uM after 0.5 hr by Western blotting analysis; summary of the method: as §3
# [11] = target: T2, Proteasome component C5 (Homo sapiens); assay: Binding affinity to 20S proteasome beta-1 subunit in intact human HeLa cells at 1 uM by Western blotting analysis; assay type: cell-based; details: TDE = time-dependent effect
# Summary of the method: (§4)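 Intact HeLa cells (RPMI 1640, 10% FCS) incubated with 1.0 µM dansyl-KF33955 at 37 °C in serum-free medium for varying times. Cells were pelleted, put in urea/thiourea denaturing buffer at 4 °C and sonicated. Lysates were run on SDS-PAGE and blotted to PVDF. Labeled β subunits were detected with anti-dansyl monoclonal antibody and ECL.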
# [12] = target: T1, Proteasome Macropain subunit MB1 (Homo sapiens); assay: Binding affinity to 20S proteasome beta5 subunit in human HeLa cell extract at 1 uM by Western blotting analysis; assay type: cell-free
# Summary of the method: (§5)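 26S proteasome extract from HeLa cells at 50–80% confluency. Cells were washed in ice-cold PBS and resuspended in pH 7.5 Tris buffer with sucrose, MgCl2, EDTA, DTT and 1 mM ATP. They were permeabilized with 0.025% digitonin for 5 min on ice, and the cytosol was recovered at 15,000g. The extract was labeled with 1.0 µM dansyl-KF33955 for various times, diluted in 2× denaturing buffer, resolved by SDS-PAGE and immunoblotted with anti-dansyl antibody.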
# [13] = target: Proteasome Macropain subunit (Homo sapiens) (UniProt P49721); assay: Binding affinity to 20S proteasome beta2 subunit in human erythrocyte at 1 uM after 1 hr by Western blotting analysis; summary of the method: as §3
# [14] = target: Proteasome subunit beta type-5 (Homo sapiens) (UniProt P28074); assay: Binding affinity to 20S proteasome beta5 subunit in human erythrocyte at 1 uM after 0.5 hr by Western blotting analysis
# [15] = target: Proteasome Macropain subunit (Homo sapiens) (UniProt P49721); assay: Binding affinity to 20S proteasome beta2 subunit in human erythrocyte at 1 uM after 0.5 hr by Western blotting analysis; summary of the method: as §3
# [16] = target: T2, Proteasome component C5 (Homo sapiens); assay: Binding affinity to 26S proteasome beta-1 subunit in human HeLa cell extract at 1 uM by Western blotting analysis; assay type: cell-free; summary of the method: as §5
# [17] = target: T1, Proteasome Macropain subunit MB1 (Homo sapiens); assay: Binding affinity to 20S proteasome beta5 subunit in intact human HeLa cells at 1 uM by Western blotting analysis; assay type: cell-based; details: TDE = time-dependent effect; summary of the method: as §4
# [18] = target: Proteasome Macropain subunit (Homo sapiens) (UniProt P49721); assay: Binding affinity to 20S proteasome beta2 subunit in intact human HeLa cells at 1 uM by Western blotting analysis; assay type: cell-based; details: TDE = time-dependent effect; summary of the method: as §4
# [19] = target: T1, Proteasome Macropain subunit MB1 (Homo sapiens); assay: Binding affinity to 20S proteasome beta5 subunit in human erythrocyte at 1 uM by Western blotting analysis; summary of the method: as §3
# [20] = target: T2, Proteasome component C5 (Homo sapiens); assay: Binding affinity to 20S proteasome beta-1 subunit in human erythrocyte at 1 uM by Western blotting analysis; summary of the method: as §3
# [21] = target: Proteasome Macropain subunit (Homo sapiens) (UniProt P49721); assay: Binding affinity to 20S proteasome beta2 subunit in human HeLa cell extract at 1 uM by Western blotting analysis; assay type: cell-free; summary of the method: as §5
# [22] = target: Proteasome Macropain subunit (Homo sapiens) (UniProt P49721); assay: Binding affinity to 20S proteasome beta2 subunit in human erythrocyte at 1 uM by Western blotting analysis; summary of the method: as §3
Activity [6],Activity [7],Compound,pIC50 [1],pIC50 (HeLa),pIC50 [2],pIC50 [3],Activity [4],Activity [5],also measured
,,CC[C@H](C)[C@@H]1C(=O)O[C@H]1C(=O)N[C@H]1C[C@H]1C[C@H](NC(=O)[C@H](C)N)C(=O)O [BELACTOSIN A],5.31,4.43,4.85,6.09,,,
,,CC(C)[C@H](O)[C@]12NC(=O)[C@H](C)[C@@H]1OC2=O,6.16,,5.08,7.54,Active,Active,
Active,Active,CC(C)C[C@@H](C=O)NC(=O)[C@H](CC(C)C)NC(=O)[C@H](CC(C)C)NC(=O)OCc1ccccc1 [MG-132] (Cbz-Leu-Leu-Leu-aldehyde),5.68,,6.92,7.96,,,
,,CC[C@H](C)[C@@H]1C(=O)O[C@H]1C(=O)N[C@H]1C[C@H]1C[C@H](NC(=O)[C@H](C)N)C(=O)OCc1ccccc1,6.35,6.30,5.43,6.47,,,
Active,Active,CC[C@H](C)[C@@H]1C(=O)O[C@H]1C(=O)N[C@H]1C[C@H]1C[C@H](NC(=O)[C@H](C)NC(=O)CCCCCNS(=O)(=O)c1cccc2c(N(C)C)cccc12)C(=O)OCc1ccccc1,5.68,5.01,6.82,7.54,Active,Active,Activity [8]: Active; Activity [9]: Active; Activity [10]: Active; Activity [11]: tde; Activity [12]: Active; Activity [13]: Active; Activity [14]: Active; Activity [15]: Active; Activity [16]: Active; Activity [17]: tde; Activity [18]: tde; Activity [19]: Active; Activity [20]: Active; Activity [21]: Active; Activity [22]: Active
